From PubChem
An excerpt weighted towards active compounds, which were near 2.9% of everything screened.
SIRT5 inh: inhibitors of human sirtuin-5 desuccinylase | Purified SirT5, succinyl-peptide AMC, trypsin-coupled fluorescence | Q9NXA8 | 1.1% of 330,000 active | inhibition, % at 15 µM; in the data active = inhibition above about 15%; inconclusive = no clear call, values can overlap the other calls
DENV2 CPE rescue: protects cells from dengue virus 2 cytopathic effect | DENV2-infected cells, cytopathic effect rescue, plate reader | CPE inhibition, % at 9.99 µM | 1.7% of 350,000 active; in the data active = CPE inhibition above about 20%, passing the limit was not always enough; inconclusive = no clear call, values can overlap the other calls; tested in BHK-21 cells
E-selectin induc: induces E-selectin expression in human endothelial cells | P16581 | 0.37% of 260,000 active | AID 686992 | activation, % at 7.58 µM | HUVEC E-selectin immunofluorescence imaging; normalized: neutral wells 0, TNF-alpha wells 100;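 active = mean E-selectin-positive cell signal at least 10% of the positive control, reached in at least 60% of replicates, without over 20% cell loss; inconclusive = no rule given, readout overlaps actives, possibly toxicity-flagged; inactive = the rest, including those meeting only one limit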
Target sequence (P16581 whole entry, looked up): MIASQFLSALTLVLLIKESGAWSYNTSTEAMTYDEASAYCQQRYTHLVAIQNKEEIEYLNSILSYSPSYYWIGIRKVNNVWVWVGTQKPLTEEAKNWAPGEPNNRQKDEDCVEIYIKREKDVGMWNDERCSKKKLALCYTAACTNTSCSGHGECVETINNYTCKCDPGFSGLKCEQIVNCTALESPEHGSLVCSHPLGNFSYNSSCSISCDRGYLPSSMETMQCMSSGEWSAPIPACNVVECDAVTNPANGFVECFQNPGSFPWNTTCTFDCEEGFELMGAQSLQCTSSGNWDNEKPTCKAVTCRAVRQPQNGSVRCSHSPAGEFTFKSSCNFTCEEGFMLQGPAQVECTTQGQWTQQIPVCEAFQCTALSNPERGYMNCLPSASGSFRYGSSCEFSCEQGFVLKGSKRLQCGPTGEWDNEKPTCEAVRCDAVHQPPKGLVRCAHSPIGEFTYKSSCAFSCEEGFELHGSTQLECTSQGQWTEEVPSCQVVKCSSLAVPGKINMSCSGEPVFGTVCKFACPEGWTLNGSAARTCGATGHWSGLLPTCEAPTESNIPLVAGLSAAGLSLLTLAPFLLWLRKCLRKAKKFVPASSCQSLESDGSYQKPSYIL
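Read-out basis: % PE-positive cells; Test system: HUVEC primary endothelial cells; Technique: immunofluorescence imaging; Dosing: single-point compound dose.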
A number is an active result; n = inactive; u = inconclusive; x = no result given.

SMILES | SIRT5 inh | DENV2 CPE rescue | E-selectin induc
CC(=O)Nc1cncc(-c2ccccc2C(C)=O)n1 | x | n | n
C[C@H](CO)N1C[C@H](C)[C@@H](CN(C)C)Oc2ccc(NC(=O)Nc3ccccc3)cc2CC1=O | n | n | n
COc1ccc2cc(C(=O)C3CCCN(C(=O)c4csnn4)C3)ccc2c1 (configuration not stated) | n | n | x
CC1(C(=O)NS(=O)(=O)c2cccc(Cl)c2)CCN1C(=O)C1CC1 (configuration not stated) | n | n | n
NC(c1csc(NC(=O)Nc2cccc(Cl)c2)n1)C1CCCCC1 (configuration not stated) | x | 112 | n
CCC1CCCCN1C(=O)CCc1nnc(Cc2c[nH]c3ccccc23)o1 (configuration not stated) | n | x | n
CO[C@H]1CN(C)C(=O)c2ccc(NC(=O)c3ccccc3)cc2OC[C@H](C)NC[C@H]1C | x | n | n
CCOc1cc(-c2cc(N)n[nH]2)cc(OCC)c1OCC | n | n | x
Cc1ccc(-c2nnc(N3CCCCC3)c3ccccc23)cc1S(=O)(=O)N(C)C | n | n | x
O=C(NCCCC1CCCC1)C1CCC(=O)N(Cc2cccc(C(F)(F)F)c2)C1 (configuration not stated) | n | 26 | n
CC1(C(=O)Nc2ccc3c(c2)OCCO3)CCC(=O)N1CCOc1ccccc1 (configuration not stated) | n | n | n
O=C([C@@H]1[C@@H](CO)[C@@H]2Cn3c(ccc(C4=CCCCC4)c3=O)[C@H]1N2)N1CCCCC1 | n | 34.8 | n
Cc1cccc(C(=O)Nc2cccc(NC(=O)c3ccccc3)c2)c1 | n | n | n
O=C(O)c1cccc(-n2cccc2/C=C/[N+](=O)[O-])c1 | 15 | n | x
COc1ccc(C)cc1NC(=O)Cc1csc(NC(=O)Nc2ccccc2OC)n1 | n | n | n
CCC(=O)N(C)C[C@@H]1Oc2cc(-c3cccnc3)ccc2S(=O)(=O)N([C@@H](C)CO)C[C@@H]1C | n | n | n
CCOc1ccc(C(=O)Nc2ccc(CN3CCOCC3)cc2)cc1Br | n | 37 | x
COc1ccc(CN(C(=O)c2ccc(C)cc2)c2cccc(N)c2)cc1 | x | 38 | n
Cc1ccc(S(=O)(=O)N(Cc2cc3ccc(C)cc3[nH]c2=O)c2ccccc2)cc1 | n | n | x
O=C(COc1ccccc1)Nc1ccc(Cl)cn1 | n | n | n
C[C@H](CO)N1C[C@H](C)[C@@H](CN(C)Cc2ccc(-c3ccccc3)cc2)Oc2ccc(NS(=O)(=O)c3ccccc3)cc2C1=O | n | n | n
CC1(C(=O)NS(=O)(=O)c2ccccc2)CCN1C(=O)c1ccccc1CCc1ccccc1 (configuration not stated) | n | n | n
COc1ccccc1CNS(=O)(=O)c1cccc2nsnc12 | n | n | x
CCN1C(=O)N[C@@H](c2cccc(F)c2)C(C(C)=O)=C1C | x | n | n
CC(C)C[C@@H](CN)NC(=O)c1nc[nH]c1C(=O)N[C@@H](C)C(=O)CNC[C@H](C)NC(=O)c1nc[nH]c1C(=O)N[C@@H](C)C(=O)O | x | n | n
SMILES | SIRT5 inh | DENV2 CPE rescue | E-selectin induc
Cc1cc(C)n(-c2n[nH]c(=O)c3ccccc23)n1 | x | n | n
O=C(Nc1nccs1)c1ccc(Br)cc1 | n | n | n
CCOC(=O)[C@]12CCCC=C1N(Cc1ccc(Cl)cc1Cl)C(=O)[C@H](CC(=O)NCc1cccc(C(F)(F)F)c1)C2 | n | n | n
CC(C)c1ccc2[nH]c3c(c2c1)[C@@H]1CCN2C(=O)CCC[C@H](C3)[C@H]12 | 34.5 | n | n
CCCOc1ccc(C(=O)Nc2ccc(S(=O)(=O)N3CCN(C)CC3)cc2)cc1 | n | n | x
O=C1NC(Cc2ccc(O)cc2)c2nc3ccc(F)cc3c(=O)n2-c2ncccc21 (configuration not stated) | 22 | n | n
C[C@@H]1CCCCO[C@H](CN(C)S(=O)(=O)c2cccs2)[C@H](C)CN([C@@H](C)CO)C(=O)c2cc(NC(=O)Nc3ccc(F)cc3)ccc2O1 | n | n | n
C[C@@H]1CN([C@H](C)CO)C(=O)c2cc(-c3ccccc3)cnc2O[C@@H]1CN(C)C(=O)Nc1ccccc1 | n | n | n
C[C@@H]1CN([C@H](C)CO)C(=O)c2cc(NS(=O)(=O)c3ccc(F)cc3)ccc2O[C@@H]1CN(C)C(=O)Nc1ccc(F)cc1 | n | n | n
O=C(O)c1ccccc1/C=N/NC(=O)c1cc(-c2ccco2)nc2ccccc12 | 19 | n | x
